Results published in ChEMBL document CHEMBL1641490, “Dicationic phenyl-2,2'-bichalcophenes and analogues as antiprotozoal agents” (Bioorg Med Chem, 2011).
The source made the active and inactive calls. The rule behind the calls is not given here.

What was measured:
[1] = test system: Trypanosoma brucei rhodesiense; test: Antitrypanosomal activity against Trypanosoma brucei rhodesiense STIB900 infected in NMRI mouse assessed as parasitemia free host at 5 mg/kg, ip administered 2 days after post infection for 4 consecutive days measured up to 60 days; assay type: functional, organism-based; design: dose 5 mg/kg
L6 = test: Cytotoxicity against rat L6 cells by alamar blue assay; assay type: cell-based
[2] = Selectivity index, ratio of IC50 for rat L6 cells to IC50 for Trypanosoma brucei rhodesiense STIB900; assay type: toxicity, cell-based; conditions: L6 cells versus Trypanosoma brucei rhodesiense STIB900, read-out: Ratio IC50
Procedure, shortened: (§1)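 Ratio of IC50 in cultured L6 rat myoblasts (Alamar Blue read-out) to IC50 against P. falciparum K1 or T. b. rhodesiense STIB900. Parasite values are the average of duplicate determinations.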

[3] = Selectivity index, ratio of IC50 for rat L6 cells to IC50 for Plasmodium falciparum K1; assay type: toxicity, cell-based; conditions: L6 cells versus Plasmodium falciparum K1, read-out: Ratio IC50; procedure, shortened: as §1
[4] = test system: Trypanosoma brucei rhodesiense; test: Antitrypanosomal activity against Trypanosoma brucei rhodesiense STIB900 infected in NMRI mouse assessed as effect on survival days at 5 mg/kg, ip […] measured up to 60 days; assay type: functional; conditions: route intraperitoneal
Plasmodium falciparum = test: Antiplasmodial activity against Plasmodium falciparum K1 infected in human RBC after 48 hrs by [3H]-hypoxanthine incorporation assay; assay type: functional, organism-based
Procedure, shortened: (§2)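 Parasites were Trypanosoma brucei rhodesiense STIB900 and Plasmodium falciparum K1. Values are averages of duplicate determinations.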

[5] = test system: Trypanosoma brucei rhodesiense; test: Antitrypanosomal activity against Trypanosoma brucei rhodesiense STIB900 after 70 hrs by alamar blue assay; assay type: functional, organism-based; conditions: STIB900, 70 h; procedure, shortened: as §2
[6] = test system: Trypanosoma brucei rhodesiense; test: Antitrypanosomal activity against Trypanosoma brucei rhodesiense STIB900 infected in NMRI mouse assessed as effect on survival days at 20 mg/kg, ip administered 2 days after post infection for 4 consecutive days measured up to 60 days; assay type: functional; conditions: route intraperitoneal

Row | Structure (SMILES) | Activity [1] | IC50 (L6) | selectivity ratio [2] | selectivity ratio [3] | ΔTm (Nucleic Acid) | Survival [4] | IC50 (Plasmodium falciparum) | IC50 [5] | Survival [6]
1 | Cl.N=C(N)c1ccc(-c2ccc(-c3ccc(C(=N)N)o3)o2)cn1 | inactive | 38.5 µM | 6420 | 38500 | 5.5 °C | 41.75 days | 0.001 µM | 0.006 µM | 
2 | Cl.N=C(N)c1ccc(-c2ccc(-c3ccc(C(=N)N)o3)o2)cc1 |  | 37.8 µM | 3150 | 910 | 8.5 °C |  | 0.0415 µM | 0.012 µM | >45.5 days
3 | Cl.N=C(N)c1ccc(C#Cc2ccc(-c3ccc(C(=N)N)o3)o2)cc1 | inactive | 63 µM | 1500 | 4470 | 4 °C | 15.25 days | 0.0141 µM | 0.042 µM | 
4 | Cl.N=C(N)c1ccc(-c2ccc(-c3ccc(C(=N)N)s3)s2)cc1 | inactive | 6 µM | 3000 | 576 | 18.1 °C | 25.25 days | 0.0104 µM | 0.002 µM | 
5 | Cl.N=C(N)c1ccc(-c2ccc(-c3ccc(C(=N)N)s3)o2)cc1 | inactive | 10.9 µM | 1820 | 626 | 14.1 °C | 16.75 days | 0.0174 µM | 0.006 µM | 
6 | Cl.N=C(N)c1ccc(-c2ccc(-c3ccc(C(=N)N)s3)s2)cn1 |  | 4 µM | 1000 | 1740 | 16.6 °C | 49 days | 0.0023 µM | 0.004 µM | 
7 | Cl.N=C(N)c1ccc(-c2ccc(-c3ccc(C(=N)N)o3)s2)cc1 |  | 29.3 µM | 14900 | 32600 | 13.1 °C | >46.5 days | 0.0009 µM | 0.002 µM | 
8 | N=C(N)c1ccc(-c2ccc(-c3ccc(C(=N)N)cc3)o2)cc1 [FURAMIDINE] | Active |  |  |  |  | >46 days |  |  | 
9 | N=C(N)c1ccc(OCCCCCOc2ccc(C(=N)N)cc2)cc1 [PENTAMIDINE] |  | 6 µM |  |  |  | >45 days | 0.0064 µM |  | 
